Source: PubChem BioAssay (several laboratories)
Vif imaging: HIV Vif self-association inhibitors, primary screen, imaging, HEK293T, single point; inhibition, % at 7.49 µM; hit rate 0.35% among 340,000; HEK293T cells, Vif self-association by quenched fluorescence, 24 h; in the data active means inhibition above about 50%, passing the limit was not always enough
DAGLB inh: DAGLB lipase inhibitors, primary screen, biochemical, fluorescence, HTS | Diacylglycerol lipase-beta (Homo sapiens), Q8NCG7 | HEK293T DAGLB membrane lysate, EnzChek fluorogenic substrate | inhibition, % at 5.17 µM | hit rate 0.059% among 340,000 | AID 504411, 2011; in the data active means inhibition above about 34%;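 further: 0% = enzyme with vehicle and 100% = wells lacking enzyme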
MT1-MMP act inh: blockers of MT1-MMP proenzyme processing, primary screen, HT1080 RFP-PRO-GFP cells, GFP/RFP fluorescence; Matrix metalloproteinase-14 (Homo sapiens), P50281; GFP/RFP ratio fluorescence, overnight; percent of plate control window, DMSO zero; GFP/RFP ratio change, % at 20 µM; hit rate 0.061% among 360,000;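 active means GFP/RFP ratio change of at least 30% with cell ATP level not reduced by more than half and red fluorescence within 50% of control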
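Assay system: RFP-PRO-GFP reporter HT1080 cells; read-out basis: GFP/RFP fluorescence ratio; benchmarks: DMSO wells and RFP-L50D-GFP cells; doses: 20 µM single dose, 1% DMSO; schedule: overnight cell settling, then overnight compound exposure, 37 °C, 5% CO2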
NR2E3 ag-1: NR2E3 agonists in two-hybrid cells, primary screen, cell-based, luminescence, CHO-S, Gal4-NCOR/VP16-NR2E3 | Photoreceptor-specific nuclear receptor (Homo sapiens), Q9Y5X4 | luciferase | inhibition of corepressor binding, % at 3.98 µM | hit rate 0.35% among 360,000 | AID 602229, 2012;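 active means inhibition above the mean of all tested compounds plus 3 SD, cut at about 70% in these data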;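 further: 0% = DMSO with NR2E3 transfected cells and 100% = cells lacking NR2E3 construct; higher means lower luciferase signal from less NR2E3 corepressor binding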
Target sequence (Q9Y5X4 whole entry, looked up, the tested form may be a part): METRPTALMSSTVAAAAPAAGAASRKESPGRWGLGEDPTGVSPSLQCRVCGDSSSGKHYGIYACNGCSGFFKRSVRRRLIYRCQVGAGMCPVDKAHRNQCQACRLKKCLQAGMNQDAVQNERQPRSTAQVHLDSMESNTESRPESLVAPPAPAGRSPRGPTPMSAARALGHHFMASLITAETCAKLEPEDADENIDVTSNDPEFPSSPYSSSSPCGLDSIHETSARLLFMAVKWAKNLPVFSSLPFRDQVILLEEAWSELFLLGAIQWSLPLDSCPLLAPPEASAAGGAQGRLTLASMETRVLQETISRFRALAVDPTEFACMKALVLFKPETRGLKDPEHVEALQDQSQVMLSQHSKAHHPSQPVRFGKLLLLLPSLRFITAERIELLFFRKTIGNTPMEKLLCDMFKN
NR2E3 ag-2: inhibitors of NR2E3-RetCOR corepressor binding, primary screen, NR2E3 agonist project, biochemical, TR-FRET, GST-NR2E3, biotin-RetCOR; Photoreceptor-specific nuclear receptor (Homo sapiens), Q9Y5X4; 1536-well; inhibition of corepressor binding, % at 4.78 µM; hit rate 0.12% among 320,000;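 active means percent inhibition above the cutoff of mean plus 3 SD of all tested compounds, set per screening campaign, cut at about 20% in these data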;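 further: 0% = DMSO wells and 100% = biotin wells as full block of FRET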
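Material: NR2E3–RetCOR corepressor complex / Incubation: Compound–protein incubation for 5 h at 4 °C / Dosing: compound at 4.8 µM, single dose / Detection: time-resolved FRET / Benchmarks: high control biotin, low control 0.6% DMSO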
HCV core dimer: inhibitors of HCV core protein dimerization, primary screen, biochemical, TR-FRET, high-throughput | TR-FRET GST/Flag-core106 dimerization, 1536-well | inhibition, % at 5 µM | hit rate 0.33% among 300,000 | AID 1899, 2009;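 active means inhibition above the mean of all tested compounds plus 3 SD, set per screening campaign, cut at about 45% in these data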
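System: GST-tagged and Flag-tagged HCV core protein residues 1-106 / Input: core106 proteins, GST 13.5 nM and Flag 17 nM / Buffer or medium: KF-containing HEPES buffer, pH 7.45, DTT, CHAPS, BSA / Probe or stimulus: Eu-anti-GST and XL665-anti-Flag labelled anti-tag antibodies / Schedule: 4 h, 22.5 °C incubation / Technique: TR-FRET 671 and 617 nm emission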
DAGLB confirm: DAGLB lipase inhibitors, retest, confirmation, biochemical, fluorescence, HEK293T membranes; HEK293T DAGLB membrane lysate, EnzChek fluorogenic substrate; shares compounds with DAGLB inh; inhibition, % at 5.17 µM; AID 504445, 2011; hit rate 73% among 190;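 active means mean inhibition over triplicate wells above a set limit taken from the primary lipase screen, cut at about 34% in these data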;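 further: 0% = DAGLB with DMSO and 100% = wells lacking DAGLB enzyme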
NR2E3 ag confirm: NR2E3 agonist confirmation in cells, cell-based, luminescence, CHO-S two-hybrid. shares compounds with NR2E3 ag-1. CHO-S mammalian two-hybrid NR2E3-NCOR, luciferase luminescence. inhibition, % at 3.98 µM. hit rate 51% among 2,300. AID 624378, 2012;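 active means average inhibition above a cutoff equal to the mean inhibition of all tested compounds plus one SD, cut at about 70% in these data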;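 further: 0% = DMSO in NR2E3 cells and 100% = DMSO in cells lacking NR2E3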
VP16 counter: GAL4-VP16 reporter modulators, confirmation, counter-screen for NR2E3 agonist project, cell-based, luminescence, CHO-S, high throughput | CHO-S GAL4-VP16 luciferase reporter | hit rate 29% among 2,300 | shares compounds with NR2E3 ag-1 | inhibition, % at 3.98 µM;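 active means mean inhibition above a cutoff equal to the average over all tested compounds plus one standard deviation, cut at about 70% in these data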;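 further: luciferase from a UAS reporter driven by GAL4-VP16 transactivation; 0% = DMSO with VP16-transfected cells and 100% = DMSO with cells lacking VP16; higher means less reporter light so more repression of VP16 activity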
MT1-MMP conf: MT1-MMP activation inhibitors, hit retest, confirmation, single concentration, fluorescence, HT1080 RFP-PRO-GFP cells | shares compounds with MT1-MMP act inh | GFP and RFP fluorescence ratio, overnight | inhibition, % at 20 µM | hit rate 10% among 200 | AID 652235, 2013;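 active means inhibition of at least 50% in the primary cell screen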
* = called active by the depositor; ? = inconclusive; · = no result shown. An excerpt weighted towards active compounds, which were near 1.1% of everything screened.

SMILES	Vif imaging	DAGLB inh	MT1-MMP act inh	NR2E3 ag-1	NR2E3 ag-2	HCV core dimer	DAGLB confirm	NR2E3 ag confirm	VP16 counter	others
O=C(Nc1ccc(S(=O)(=O)N2CCCC2)cc1)c1cnccn1	·	3.1	0.9	-9.0	-0.1	5.2	·	·	·
COc1ccc(S(=O)(=O)/N=C2\C=C(Nc3ccc(O)cc3)C(=O)c3ccccc32)cc1	-7.9	55.2*	-19.4	114.0*	-1.2	-22.2	50.0*	99.3*	99.6*
Nn1c(SCC(=O)Nc2ccc(N3CCOCC3)cc2)nnc1-c1ccccc1F	?	-0.9	-4.9	-7.1	-1.6	·	·	·	·
COc1ccc2nc(-n3c(O)c(C4=c5ccccc5=NC4=O)[nH]c3=S)sc2c1	-0.5	52.0*	34.6*	8.6	3.3	-2.3	79.9*	·	·	MT1-MMP conf=34.4
CCCN1C(=O)/C(=C2/C=Cc3ccccc3N2CC)SC1=S	-4.0	53.6*	45.2*	-26.5	3.4	-3.5	73.1*	·	·	MT1-MMP conf=44.3
Cc1nn(CC(=O)NCc2ccc(OC(C)C)cc2)c(=O)c2cc(-c3ccccc3)nn12	-1.4	-3.5	0.8	-9.8	-0.5	-8.3	·	·	·
CCOc1ccc(S(=O)(=O)NCc2ccncc2)cc1	-51.2	0.9	-4.7	92.0*	1.8	-2.7	·	95.4*	90.0*
CC(=O)c1c(C)[nH]c(C(=O)OCc2cccc(C)c2)c1C	-9.2	-2.9	-8.8	47.8	1.5	11.0	·	27.7	1.2
CCc1cccc(NS(=O)(=O)c2ccc3c(c2)oc(=O)n3C)c1	-5.9	-0.1	-0.6	21.3	-1.3	1.6	·	·	·
COc1ccccc1N=Nc1nc(-c2ccccc2)c(-c2ccccc2)[nH]1	-24.8	39.8*	30.7*	-25.3	0.3	0.6	49.6*	·	·	MT1-MMP conf=31.0
O=C(/C=C/c1ccco1)NC(=S)Nc1cc(-c2nc3ccccc3s2)ccc1Cl	5.1	27.6	-4.8	-118.6	-2.0	30.4	·	·	·
O=C(NC1CCCC1)C1C(c2ccc(C(F)(F)F)cc2)=Nc2ccccc2N1C(=O)c1cc2ccccc2[nH]1 (stereo unspecified)	·	·	-2.4	·	·	·	·	·	·
O=C1c2ccccc2C(=O)c2c(O)c(O)cc(O)c21	18.2	37.1*	47.4*	-19.4	·	·	27.6	·	·	MT1-MMP conf=43.4
O=S(=O)(/C(=C\c1ccc(C(F)(F)F)cc1)c1nc2ccccc2[nH]1)c1ccccc1	2.5	0.6	-10.2	91.3*	·	·	·	95.9*	-12.4
COc1ccc(C=NNC(=S)NC23CC4CC(CC(C4)C2)C3)cc1OC	-14.0	-3.0	9.4	64.4	·	·	·	2.4	12.4
Oc1ccccc1N=Nc1nc(-c2ccccc2)c(-c2ccccc2)[nH]1	-7.0	38.2*	9.6	81.5*	3.7	-14.7	52.5*	68.2	42.6
Nc1cc(S(=O)(=O)Nc2ccccc2Cl)ccc1N1CCCC1	-23.2	1.2	0.8	17.7	3.1	2.3	·	·	·
Brc1ccc(N/N=C(/N=Nc2nn[nH]n2)c2ccccc2)cc1	·	46.3*	17.8	72.1*	0.1	0.9	78.5*	94.2*	35.3
N#Cc1ccccc1S(=O)(=O)N1CCN(C(=O)c2cn(-c3ccccc3)nc2-c2cccnc2)CC1	-2.6	-0.3	-0.5	-12.3	-2.3	·	·	·	·
O=C(OCCN1C(=O)c2cccc3c(N4CCOCC4)ccc(c23)C1=O)c1ccc(Cl)cc1Cl	-5.2	-16.9	-163.6	-18.3	-0.6	6.0	·	·	·
CC1=NN(c2ccccc2)C(=O)C1N=Nc1ccc(N)cc1 (stereo unspecified)	·	35.0*	52.5*	-34.4	-0.5	24.2	38.4*	·	·	MT1-MMP conf=62.4*
O=C(O)c1ccc(N=N/C(=N\Nc2ccc(C(=O)O)cc2)c2ccccc2)cc1	10.5	38.6*	30.6*	-37.4	4.4	-25.3	29.0	·	·	MT1-MMP conf=22.8
O=C(NCc1cccc(C(F)(F)F)c1)C1C(=O)Nc2ccccc2C(=O)N1C1CCCC1 (stereo unspecified)	·	·	1.8	·	·	·	·	·	·
O=[N+]([O-])c1cc(-c2ccccc2)cc([N+](=O)[O-])c1O	-12.2	43.1*	13.5	79.5*	·	·	52.9*	100.4*	89.1*
CC1(C)CCCN(C(=O)c2ccc3c(c2NCCO)C(=O)c2ccccc2C3=O)C1	-12.1	40.5*	40.0*	-13.5	0.0	-33.3	44.5*	·	·	MT1-MMP conf=32.4
SMILES	Vif imaging	DAGLB inh	MT1-MMP act inh	NR2E3 ag-1	NR2E3 ag-2	HCV core dimer	DAGLB confirm	NR2E3 ag confirm	VP16 counter	others
CN(C)c1ccc(/C=C/c2ccc3c4ccccc4ccc3[n+]2-c2ccccc2)cc1	-9.7	35.4*	56.7	100.7*	·	·	61.3*	99.0*	89.8*
CCC(C)NS(=O)(=O)c1ccc(S(=O)(=O)N2CCCC3(CCCCC3)C2)cc1 (stereo unspecified)	-22.1	-6.6	-23.0	85.2*	-4.6	8.0	·	89.5*	73.3*
COc1ccc(NC(=O)Cn2nnc(C(=O)NCCc3ccccc3)c2N)cc1	-7.3	-1.0	-0.5	18.2	3.1	-0.7	·	·	·
Cc1ccccc1Oc1cc(NC(=O)CCCn2nc(C)c([N+](=O)[O-])c2C)cc([N+](=O)[O-])c1	-1.3	-7.7	-0.9	60.0	-1.0	-5.0	·	66.4	41.1
COc1cccc(Cn2c(C(C)n3c(-c4cnccn4)nc4ccccc43)nc3ccccc32)c1 (stereo unspecified)	·	·	-3.6	·	·	·	·	·	·
O=[N+]([O-])c1nn(-c2ccc3c(c2)OCCO3)n(O)c1=Nc1ccccc1	2.5	6.1	-0.5	95.0*	1.9	16.3	·	82.6*	77.0*
O=S(=O)(Nc1c(S(=O)(=O)c2ccccc2)c2nc3ccccc3nc2n1C1CCCCC1)c1ccccc1	-9.6	-5.0	-7.5	-7.4	2.5	34.1	·	·	·
S=C(NCCSCc1ccc(Cl)cc1Cl)Nc1ccccc1	-1.1	-0.2	2.3	48.5	3.7	-2.1	·	·	·
O=c1c2ccccc2sn1-c1ccc(Cl)cc1	-10.7	2.0	0.5	54.9	·	·	·	-47.1	-122.4
